Source: PubChem
Compounds with a hit are over-represented: about 6.6% of the library has one in this group of screens.
H69AR inhibit = proliferation blockers of H69AR lung cancer cells, primary screen, cell-based, human, 86K library | viability, % at 10 µM | H69AR lung tumor viability, ATP luminescence, 72 h; stronger effect = lower value | hit rate 6% among 85,000;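 active means viability at or below 40%; inactive means viability above 40%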;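 further: multidrug resistant small cell line overexpressing MRP-1 efflux transporter; 100% = mean luminescence of untreated control wells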
Jurkat tox 60K = cytotoxicity toward Jurkat T cells, primary screen, cytotoxicity control, cell-based, Jurkat E6.1, 60K MLSMR library; inhibition, % at 4 µM; Jurkat E6.1 viability, ATP luminescence, 48 h; AID 463, 2006; hit rate 1.2% among 56,000;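 active means inhibition above the mean inhibition of all tested compounds plus 3 SD, cut at about 28% in these data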
HUVEC prolif 384 = inhibitors of HUVEC proliferation, primary screen, cell-based, 384-well; CellTiter-Glo luminescence, 72 h; stronger effect = lower value; hit rate 1.1% among 86,000; viability, % at 10 µM (by protocol);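 active means viability at or below 30%; inactive means viability above 30%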;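 further: 100% = median luminescence of DMSO-only cell control wells on each plate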
Lung fibro prol = antiproliferative effect on LL 47 fibroblasts – human, LL 47 cells, CellTiter-Glo luminescence, primary screen. LL 47 human lung fibroblast viability, ATP luminescence; stronger effect = lower value. viability, % at 10 µM. hit rate 1.1% among 85,000. AID 719, 2007;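 active means viability at or below 50% in the single dose screen; inactive means viability above 50%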;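 further: compound exposure lasted 72 h before the ATP readout; 100% = median luminescence of untreated cell-only wells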
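Benchmarks: Cell-only wells, no compound | Test system: LL 47 human lung fibroblasts, passage 12 or lower | Input: 1,150 cells/well | Measured by: CellTiter-Glo luminescence measuring cellular ATP | Medium: IMEM, 15% FBS supplement | Schedule: Overnight attachment after seeding, then 72 h compound exposure at 37 °C | Doses: Compound addition at 0.1% DMSO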
* hit, by the source's call; nt = no result given.

SMILES | H69AR inhibit | Jurkat tox 60K | HUVEC prolif 384 | Lung fibro prol
COc1ccc(-c2c(-c3ccc(O)cc3O)n[nH]c2C)cc1OC | 21* | nt | 67 | 80
COc1ccc(C2N(S(=O)(=O)c3ccc(C)cc3)CCN2S(=O)(=O)c2ccc(C)cc2)cc1 | 88 | nt | 112 | 93
Clc1ccc(-n2nnnc2-c2cnc(-c3ccncc3)nc2-c2cccs2)cc1 | 9.8* | nt | 76 | 92
CCOC(=O)CCS(=O)(=O)c1nc(-c2ccccc2)cc(C(F)(F)F)n1 | 0.8* | 68* | 28* | 3.0*
COc1ccccc1NC(=O)Cn1cnc2sc(C)c(S(=O)(=O)N3CCCCC3)c2c1=O | 100 | nt | 106 | 110
Cc1ccc(Cn2nnnc2CN2CCC(O)(c3ccccc3F)CC2)cc1 | 89 | nt | 107 | 100
COC(=O)c1sc(NC(=O)c2cnccn2)c(C(=O)OC)c1C | 40* | 6 | 77 | 88
CC1CN(c2ncnc3c2oc2ccccc23)CC(C)O1 (centres undefined) | 73 | 3 | 93 | 97
Cc1ccc2cc3c(NC(=O)c4ccco4)nn(CC(C)C)c3nc2c1 | 35* | -8 | 52 | 86
Fc1ccc(-c2nnc(-n3nnc4ccccc43)c3ccccc23)cc1 | 89 | nt | 99 | 85
CCOC(=O)C1=C(C)OC(N)=C(C#N)C1c1cc2c(cc1Br)OCO2 (centres undefined) | 30* | -1 | 89 | 92
c1ccc(Cn2cnc3ccccc32)cc1 | 91 | nt | 93 | 98
COc1ccc(Nc2nc(-c3sc(N)nc3C)cs2)cc1 | 29* | -2 | 69 | 85
CCOC(=O)CSc1nnc(-c2cccs2)n1-c1ccccc1 | 88 | 8 | 95 | 97
CCOC(=O)c1[nH]c(C)c(C(=O)Nc2ccccc2F)c1C | 23* | 89* | 56 | 64
Cc1cc(C)c2ccc(C)[n+]([O-])c2c1O | 94 | -5 | 102 | 103
O=C(NCc1cccnc1)c1ccc(CN2CCc3ccccc3C2)cc1 | 83 | nt | 91 | 98
COC(=O)C1=C(C)NC(C)=C(C(=O)OC)C1c1ccccc1OCc1c(C)no[n+]1[O-] | 112 | -3 | 78 | 82
O=C(OC(C(=O)NCc1ccc2c(c1)OCO2)c1ccc(Cl)cc1)c1ccco1 (centres undefined) | 95 | 0 | 100 | 101
CCOC(=O)/C=C/S(=O)(=O)c1ccc(NC(C)=O)cc1 | -0.2* | 52* | 68 | 14*
Cc1ccc(O)c(-c2cc(-c3cccc(F)c3)n[nH]2)c1 | 0.6* | nt | 28* | 82
COc1ccc(C2C(C(=O)OC3CCCCC3)=C(C)Nc3nnnn32)c(OC)c1OC (centres undefined) | 7.3* | nt | 100 | 93
N#Cc1ccccc1Cn1c(=O)n(Cc2ccc(C(=O)NCc3ccco3)cc2)c(=O)c2ccccc21 | 12* | -4 | 26* | 53
COc1ccc(CCNC(=O)Cn2c(=O)cnc3ccccc32)cc1 | 25* | 5 | 60 | 62
CCN1CCN(C2=C(Cl)C(=O)N(Cc3ccccc3)C2=O)CC1 | 47 | nt | 93 | 95
SMILES | H69AR inhibit | Jurkat tox 60K | HUVEC prolif 384 | Lung fibro prol
CCN(CC)CCNC(=O)C1c2ccccc2C(=O)N(CCOC)C1c1ccc(F)cc1 (centres undefined) | 93 | nt | 97 | 102
O=C(O)c1ccc(CS(=O)(=O)c2cccc(C(F)(F)F)c2)o1 | 103 | -3 | 116 | 100
Cc1ncc(CCl)c2c1OC(C)(C)OC2 | 2.8* | nt | 79 | 97
CCOc1cc2[nH]c(=O)n(CCCCCC(=O)NCc3ccco3)c(=O)c2cc1OCC | 95 | nt | 59 | 98
C=CCN(C(=O)c1ccccc1)c1ccc(OC)cc1 | 24* | 49* | 82 | 88
CC(=O)Oc1cc2c(cc1Cl)C1(CC(c3ccccc3Cl)O2)CC(C)(C)NC(=S)N1 (centres undefined) | 32* | nt | 79 | 92
Nc1c(C(=O)Nc2ccc3c(c2)OCCO3)nnn1CCc1ccccc1 | 37* | 80* | 63 | 41*
CCOC(=O)c1c(NC(=S)Nc2ccccc2)sc(C)c1C | 78 | nt | 94 | 94
COc1cccc(/C=N/n2c(N)nc3ccccc32)c1OC | 74 | nt | 75 | 89
COC(=O)NC(=S)Nc1ccc(Oc2ccc(Cl)cc2Cl)c(Cl)c1 | 24* | nt | 57 | 103
Cc1cc(Nc2nc3ccccc3nc2Cl)n(-c2ccc([N+](=O)[O-])cc2)n1 | 21* | nt | 67 | 68
Cc1nc2ccccc2c(=O)n1/N=C/c1cn(-c2ccccc2)nc1-c1cccs1 | 35* | -11 | 69 | 100
COc1ccc(CN2CC(C(=O)NCCc3ccc(C)cc3)CC2=O)cc1 (centres undefined) | 103 | nt | 102 | 102
CC(C)=C1SC(N2CCN(Cc3ccccc3)CC2)=NC1=O | 64 | 6 | 91 | 87
O=C(C1CCCCC1)N1CCC(c2nc3c(nnn3Cc3ccccc3Cl)c(=O)[nH]2)CC1 | 39* | 2 | 64 | 89
CCn1cc(C(=O)N[C@H](C)c2ccccc2)c(=O)c2cc(F)c(N3CCN(C)CC3)cc21 | 9.7* | nt | 47 | 78
Cc1cccc2cc(CN(Cc3cccs3)C3(c4nnnn4C4CCCC4)CCCC3)c(=O)[nH]c12 | 93 | 6 | 90 | 96
Oc1ccc(Cl)cc1CNc1ccc(Br)cn1 | 43 | 56* | 69 | 90
CNC(=O)C(=O)NCCc1ccc(Cl)cc1 | 100 | nt | 116 | 100
O=C(CNC(=O)c1ccc(Br)o1)Nc1cccc(-c2cnc3ccccc3n2)c1 | 25* | 0 | 83 | 98
CC(=O)N1CCc2c(sc(NC(=O)c3ccc4c(c3)OCCO4)c2C#N)C1 | 24* | 88* | 63 | 55
CCOc1ccc2[nH]c(=O)c(CN(Cc3ccc(C)cc3)C(=O)N3CCCC3)cc2c1 | 33* | -5 | 90 | 89
CCOC(=O)c1sc(NC(=O)CCn2nnc3ccccc32)c(C(=O)OCC)c1C | 36* | -2 | 57 | 95
O=C1C2CCCN2C(c2ccc(F)cc2)N1c1ccc(Cl)cc1 (centres undefined) | 97 | 13 | 90 | 88
CCOc1ccc(S(=O)(=O)Nc2cccc(OC)c2)cc1 | 38* | nt | 88 | 95
CSc1ccc(C2C(C#N)=C(N)Oc3c2ccc(=O)c2c(C)oc(C)c32)cc1 (centres undefined) | 10* | -6 | 64 | 95
CCOc1ccc(N(CC(=O)Nc2cccc(F)c2)S(=O)(=O)c2c(C)noc2C)cc1 | 30* | 3 | 86 | 75
O=C1N2c3ccccc3CCc3cccc(c32)C1(O)C(F)(F)F (centres undefined) | nt | 5 | nt | nt
CCCCCCC1/C(=N/O)CCC1C(=O)OC (centres undefined) | 99 | 3 | 100 | 96
CCOc1ccc(-n2nc(C(=O)N3CCOCC3)c3ccccc3c2=O)cc1 | 89 | -4 | 103 | 102
